Consider one compound from ChEMBL document CHEMBL1833940, “Discovery of 3-(2,6-dichloro-3,5-dimethoxy-phenyl)-1-{6-[4-(4-ethyl-piperazin-1-yl)-phenylamino]-pyrimidin-4-yl}-1-methyl-urea (NVP-BGJ398), a potent and selective inhibitor of the fibroblast growth factor receptor family of receptor tyrosine kinase” (J Med Chem, 2011).

pIC50: −log10 of the molar value. The source made the active and inactive calls. The calls are words filed in the database; no cut-off is given here. A value given as a limit tells only on which side of the number the result lay.

A short description of series [1]: Cmax in plasma of RT112/luc1 cells implanted athymic nude mouse at 20 mg/kg, po by LC/MS/MS analysis. The arrangement: dose 20 mg/kg, route oral. The series is classed as ADME, organism-based. The method, boiled down: (§1)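 Female athymic nude mice carried subcutaneous RT112/luc1 tumors (5×10^6 cells, 50% Matrigel; about 300–400 mm3). Dosing was either 5 mg/kg iv by tail vein in NMP/PEG200 (1:9) or 20 mg/kg oral suspension in PEG300/D5W (2:1). Groups of mice (n = 4) were sacrificed at 0.083–24 h. Plasma and tumor levels were measured by LC-MS/MS (LOQ 5 ng/mL, 10 ng/g).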

Series [2] can be described thus: Volume of distribution at steady state in Wistar rat at 5 mg/kg, iv by LC-MS/MS analysis. The arrangement: dose 5 mg/kg, route intravenous. As to conditions: in vivo, read-out: Vdss. The format is ADME, organism-based. The method, boiled down: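 Female Wistar rats received 5 mg/kg iv into the femoral vein in NMP/PEG200 (1:9), or the monophosphate salt orally at 10 mg/kg (free base) in acetate buffer pH 4.6/PEG300. Serial sublingual plasma samples were taken from 0.083 to 24 h.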

Series [3] in a line: Half life in tumor of RT112/luc1 cells implanted athymic nude mouse at 20 mg/kg, po by LC/MS/MS analysis. The arrangement: dose 20 mg/kg, route oral. The format is ADME, organism-based, Neoplasm. The method, boiled down: as §1
Series [4] deals with Insulin-like growth factor 1 receptor (Homo sapiens, UniProt P08069). Briefly: Inhibition of recombinant IGF1R. The gist of the method:
(§2)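 Purified recombinant kinases under optimized conditions with peptide substrates. ATP was set at each kinase's Km. Phosphorylation was read by microfluidic mobility-shift separation of substrate and product; IC50 determined.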

Series [5] has as its target Tyrosine-protein kinase receptor UFO (Homo sapiens, UniProt P30530). The series can be described thus: Inhibition of recombinant AXL. The method, boiled down: (§3)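 Purified recombinant kinases under optimized conditions, with peptide substrates and ATP at each kinase's Km. Phosphorylation was read out by microfluidic mobility shift, and IC50 values were obtained.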
Series [6] deals with Phosphatidylinositol 4-kinase beta (Homo sapiens, UniProt Q9UBF8). Briefly: Inhibition of PI4Kbeta by luminescent kinase assay.
Series [7] addresses Serine/threonine-protein kinase N1 (Homo sapiens, UniProt Q16512). Briefly: Inhibition of recombinant PKN1. The method, boiled down:
as §2

Series [8] in a line: Tmax in tumor of RT112/luc1 cells implanted athymic nude mouse at 20 mg/kg, po by LC/MS/MS analysis. The format is ADME, organism-based, Neoplasm. The arrangement: dose 20 mg/kg, route oral. The gist of the method: (§4)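 Female athymic nude mice carrying subcutaneous RT112/luc1 tumors (ca. 300–400 mm3). Dosing was 5 mg/kg iv by tail vein in NMP/PEG200 (1:9) or 20 mg/kg by oral gavage as a suspension in PEG300/D5W (2:1). Groups (n = 4) were sacrificed from 0.083 to 24 h. Plasma and tumor were measured by LC-MS/MS (LOQ 5 ng/mL, 10 ng/g). Noncompartmental analysis used the linear trapezoidal AUC; F was calculated from dose-normalized AUC.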

For series [9], the target named is Aurora kinase A (Homo sapiens, UniProt O14965). The series can be described thus: Inhibition of recombinant Aurora A. The gist of the method: as §3
The target of series [10] is Phosphatidylinositol 4,5-bisphosphate 3-kinase catalytic subunit beta isoform (Homo sapiens, UniProt P42338). Briefly: Inhibition of recombinant PI3Kbeta by luminescent kinase assay.
Series [11] can be described thus: Clearance in Wistar rat at 5 mg/kg, iv by LC-MS/MS analysis. The arrangement: dose 5 mg/kg, route intravenous. The format is ADME, organism-based. The note with it: in vivo. The gist of the method: (§5)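 Female Wistar rats received either an iv femoral-vein dose of 5 mg/kg in NMP/PEG200 (1:9) or an oral dose of monophosphate salt at 10 mg/kg (free base) in acetate buffer pH 4.6/PEG300. Plasma was sampled by sublingual bleeding at 0.083–24 h (n = 4 staggered, or n = 3–4 serial). Plasma levels were measured by LC-MS/MS (LOQ 10 ng/mL).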

The nature of series [12]: Cmax in Wistar rat at 10 mg/kg, po by LC-MS/MS analysis. The format is ADME, organism-based. The arrangement: dose 10 mg/kg, route oral. As to conditions: in vivo. The method, boiled down:
as §5

Series [13] has as its system Tumour. The series can be described thus: Drug uptake in tumor of nude rowett rat bearing human RT112 cells at 4.25 mg/kg, po administered as a single dose after 7 hrs by LC-MS/MS analysis. The note with it: in vivo. The arrangement: dose 4.25 mg/kg, route oral. The series is classed as ADME, organism-based, Neoplasm, RT-112. The method, boiled down: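 Nude Rowett rats bearing subcutaneous RT112 tumors (n = 4) received a single gavage of monophosphate salt at 4.25 or 8.51 mg/kg free base in acetate buffer pH 4.6/PEG300. Tumors were collected at intervals after dosing, frozen and homogenized in an equal volume of ice-cold PBS. Compound levels were measured by LC-MS/MS (LOQ 3 ng/mL).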

The test system of series [14] is Rattus norvegicus. Briefly: Inhibition of FGFR autophosphorylation in RT112 tumour bearing po dosed nude Rowett rat assessed as decrease in pFRS2 concentration administered as a single dose by Western blot analysis. The series is classed as functional, organism-based. The gist of the method:
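RT112 subcutaneous xenografts in female nude Rowett rats (n = 4). Single oral gavage of the monophosphate salt at 4.25 or 8.51 mg/kg (free base equivalents) in acetic acid–acetate buffer pH 4.6/PEG300 (1:1). Tumors were collected at time points up to 24 h, frozen, homogenized and lysed. Western blots probed pFRS2(Tyr196) and pMAPK, with total FRS2, total MAPK or β-tubulin as loading controls.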
(In general: In western blotting, separated proteins are transferred to a membrane and probed.)

The target in series [15] is RAC-alpha serine/threonine-protein kinase (Homo sapiens, UniProt P31749). The series can be described thus: Inhibition of recombinant PKBalpha. The gist of the method: as §2
Chain of RAC-alpha serine/threonine-protein kinase (P31749 whole entry): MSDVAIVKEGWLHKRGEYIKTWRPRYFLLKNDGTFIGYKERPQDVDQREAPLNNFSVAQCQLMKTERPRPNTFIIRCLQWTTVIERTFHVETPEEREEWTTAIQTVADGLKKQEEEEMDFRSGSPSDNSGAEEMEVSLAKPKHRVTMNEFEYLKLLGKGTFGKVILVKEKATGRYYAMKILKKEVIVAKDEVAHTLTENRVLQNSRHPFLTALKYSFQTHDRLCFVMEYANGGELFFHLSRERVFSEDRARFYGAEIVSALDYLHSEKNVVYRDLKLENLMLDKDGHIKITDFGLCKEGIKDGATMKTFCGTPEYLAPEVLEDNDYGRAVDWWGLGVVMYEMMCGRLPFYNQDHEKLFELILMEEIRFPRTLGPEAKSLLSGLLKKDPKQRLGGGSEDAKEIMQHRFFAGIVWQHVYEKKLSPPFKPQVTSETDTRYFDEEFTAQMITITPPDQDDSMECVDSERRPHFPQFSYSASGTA
The target of series [16] is Cyclin-dependent kinase 2 (Homo sapiens, UniProt P24941). The series can be described thus: Inhibition of recombinant CDK2. The gist of the method: as §3
A short description of series [17]: Plasma clearance in RT112/luc1 cells implanted athymic nude mouse at 5 mg/kg, iv by LC/MS/MS analysis. The arrangement: dose 5 mg/kg, route intravenous. The format is ADME, organism-based. The gist of the method: as §4
Series [18] concerns the target Tyrosine-protein kinase JAK2 (Homo sapiens, UniProt O60674). Briefly: Inhibition of recombinant JAK2. The method, boiled down:
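Purified recombinant kinases were tested under optimized conditions with peptide substrates. ATP was set at each kinase's Km. Phosphorylation was read out by microfluidic mobility shift, and IC50 values were determined.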

In series [19] the test system is Plasma. Briefly: Dose normalized AUC in plasma of RT112/luc1 cells implanted athymic nude mouse at 5 mg/kg, iv by LC/MS/MS analysis. The series is classed as ADME, organism-based. The arrangement: dose 5 mg/kg, route intravenous. The note with it: in vivo. The method, boiled down: as §1
Series [20] deals with RT-112. The series can be described thus: Antitumor activity against human RT112 cells xenografted in athymic nude mouse assessed as tumor stasis at 30 mg/kg, po administered for 12 days. The series is classed as functional, organism-based. The arrangement: dose 30 mg/kg. The gist of the method:
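Female HsdNpa:Athymic Nude-nu mice received RT112/luc1 cells (luciferase retroviral line; about 1–2×10^5 cells) into the bladder lumen. Oral treatment started 14 days after inoculation: suspension in PEG300/D5W (2:1) at 10 or 30 mg/kg/qd for 12 days. Tumor burden was measured by IVIS bioluminescence 10 min after iv D-luciferin. T/C was computed from change in light emission; ANOVA with Dunnett's test.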

Chain of Tyrosine-protein kinase receptor UFO (P30530 whole entry): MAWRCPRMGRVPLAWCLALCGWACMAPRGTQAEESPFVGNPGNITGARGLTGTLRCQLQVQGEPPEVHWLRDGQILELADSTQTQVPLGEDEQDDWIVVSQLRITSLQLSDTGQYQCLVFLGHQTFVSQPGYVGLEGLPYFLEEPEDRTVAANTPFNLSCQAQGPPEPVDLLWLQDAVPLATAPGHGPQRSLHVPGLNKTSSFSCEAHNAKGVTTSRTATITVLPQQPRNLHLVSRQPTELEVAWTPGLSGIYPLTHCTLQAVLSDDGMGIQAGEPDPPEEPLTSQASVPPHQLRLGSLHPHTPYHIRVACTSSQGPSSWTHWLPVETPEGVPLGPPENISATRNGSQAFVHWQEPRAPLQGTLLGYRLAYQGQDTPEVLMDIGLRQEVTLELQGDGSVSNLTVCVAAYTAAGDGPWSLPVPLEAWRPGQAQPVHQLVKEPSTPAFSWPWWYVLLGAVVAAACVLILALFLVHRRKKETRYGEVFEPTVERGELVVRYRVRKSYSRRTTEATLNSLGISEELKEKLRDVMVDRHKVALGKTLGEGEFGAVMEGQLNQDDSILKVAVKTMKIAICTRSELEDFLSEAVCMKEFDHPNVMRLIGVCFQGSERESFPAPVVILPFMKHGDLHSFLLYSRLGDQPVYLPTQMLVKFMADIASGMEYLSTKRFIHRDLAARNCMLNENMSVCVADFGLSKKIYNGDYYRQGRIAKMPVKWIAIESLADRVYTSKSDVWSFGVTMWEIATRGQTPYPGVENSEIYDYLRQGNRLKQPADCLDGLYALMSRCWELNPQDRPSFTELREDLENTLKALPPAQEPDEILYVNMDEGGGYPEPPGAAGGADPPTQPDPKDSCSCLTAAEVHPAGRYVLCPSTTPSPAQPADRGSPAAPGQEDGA
Chain of Serine/threonine-protein kinase N1 (Q16512 whole entry): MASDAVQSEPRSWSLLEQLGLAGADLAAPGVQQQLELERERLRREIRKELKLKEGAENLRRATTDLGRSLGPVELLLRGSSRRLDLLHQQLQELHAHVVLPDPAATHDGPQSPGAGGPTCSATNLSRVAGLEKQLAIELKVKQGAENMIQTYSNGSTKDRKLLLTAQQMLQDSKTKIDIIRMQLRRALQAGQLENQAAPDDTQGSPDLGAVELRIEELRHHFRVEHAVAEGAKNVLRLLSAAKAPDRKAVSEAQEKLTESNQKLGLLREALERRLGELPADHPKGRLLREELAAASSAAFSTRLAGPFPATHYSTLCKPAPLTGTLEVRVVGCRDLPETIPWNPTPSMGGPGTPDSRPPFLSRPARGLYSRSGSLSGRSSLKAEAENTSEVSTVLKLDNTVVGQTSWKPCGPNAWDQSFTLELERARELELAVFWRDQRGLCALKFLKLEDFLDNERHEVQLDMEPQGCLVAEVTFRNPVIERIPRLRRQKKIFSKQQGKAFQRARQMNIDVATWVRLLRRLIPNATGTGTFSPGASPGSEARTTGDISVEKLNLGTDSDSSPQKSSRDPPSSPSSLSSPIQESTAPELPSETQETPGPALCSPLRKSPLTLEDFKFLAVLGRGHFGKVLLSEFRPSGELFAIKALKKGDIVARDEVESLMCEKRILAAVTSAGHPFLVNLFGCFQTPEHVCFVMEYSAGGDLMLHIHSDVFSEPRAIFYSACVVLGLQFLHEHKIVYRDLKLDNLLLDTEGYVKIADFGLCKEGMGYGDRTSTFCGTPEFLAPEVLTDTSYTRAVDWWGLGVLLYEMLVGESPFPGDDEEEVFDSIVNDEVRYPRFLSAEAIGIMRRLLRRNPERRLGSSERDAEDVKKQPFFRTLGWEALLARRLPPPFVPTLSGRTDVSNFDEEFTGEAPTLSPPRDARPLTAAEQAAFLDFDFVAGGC
Chain of Tyrosine-protein kinase JAK2 (O60674 whole entry): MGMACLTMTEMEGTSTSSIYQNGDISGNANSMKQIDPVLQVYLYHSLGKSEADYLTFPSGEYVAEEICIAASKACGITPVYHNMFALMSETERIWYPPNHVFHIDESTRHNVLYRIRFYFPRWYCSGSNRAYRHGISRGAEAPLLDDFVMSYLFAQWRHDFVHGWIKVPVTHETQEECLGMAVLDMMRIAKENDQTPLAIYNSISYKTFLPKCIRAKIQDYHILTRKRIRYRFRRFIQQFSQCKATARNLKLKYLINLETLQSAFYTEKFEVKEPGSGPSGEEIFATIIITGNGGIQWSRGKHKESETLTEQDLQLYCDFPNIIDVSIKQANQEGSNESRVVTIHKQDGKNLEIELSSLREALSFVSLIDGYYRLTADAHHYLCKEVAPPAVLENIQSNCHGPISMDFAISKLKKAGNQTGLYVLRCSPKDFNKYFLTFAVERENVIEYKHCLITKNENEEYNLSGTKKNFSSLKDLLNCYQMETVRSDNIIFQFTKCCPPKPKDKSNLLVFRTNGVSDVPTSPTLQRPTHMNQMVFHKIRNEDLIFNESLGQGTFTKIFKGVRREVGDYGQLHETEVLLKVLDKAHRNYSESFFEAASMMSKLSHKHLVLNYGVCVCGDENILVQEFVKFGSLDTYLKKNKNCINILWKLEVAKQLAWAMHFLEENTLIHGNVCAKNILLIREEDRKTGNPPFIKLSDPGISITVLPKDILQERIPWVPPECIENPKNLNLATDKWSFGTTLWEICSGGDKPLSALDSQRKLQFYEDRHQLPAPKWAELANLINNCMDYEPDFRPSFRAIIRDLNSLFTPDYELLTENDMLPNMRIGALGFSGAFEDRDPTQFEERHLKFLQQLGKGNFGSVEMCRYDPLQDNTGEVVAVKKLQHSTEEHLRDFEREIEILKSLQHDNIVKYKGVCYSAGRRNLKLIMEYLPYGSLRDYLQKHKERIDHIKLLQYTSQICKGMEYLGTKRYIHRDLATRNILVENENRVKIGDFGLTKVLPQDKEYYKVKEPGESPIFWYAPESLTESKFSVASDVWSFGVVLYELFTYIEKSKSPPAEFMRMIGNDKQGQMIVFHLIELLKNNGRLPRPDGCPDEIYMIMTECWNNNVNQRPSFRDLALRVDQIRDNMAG
Chain of Insulin-like growth factor 1 receptor (P08069 31-736 limits assumed): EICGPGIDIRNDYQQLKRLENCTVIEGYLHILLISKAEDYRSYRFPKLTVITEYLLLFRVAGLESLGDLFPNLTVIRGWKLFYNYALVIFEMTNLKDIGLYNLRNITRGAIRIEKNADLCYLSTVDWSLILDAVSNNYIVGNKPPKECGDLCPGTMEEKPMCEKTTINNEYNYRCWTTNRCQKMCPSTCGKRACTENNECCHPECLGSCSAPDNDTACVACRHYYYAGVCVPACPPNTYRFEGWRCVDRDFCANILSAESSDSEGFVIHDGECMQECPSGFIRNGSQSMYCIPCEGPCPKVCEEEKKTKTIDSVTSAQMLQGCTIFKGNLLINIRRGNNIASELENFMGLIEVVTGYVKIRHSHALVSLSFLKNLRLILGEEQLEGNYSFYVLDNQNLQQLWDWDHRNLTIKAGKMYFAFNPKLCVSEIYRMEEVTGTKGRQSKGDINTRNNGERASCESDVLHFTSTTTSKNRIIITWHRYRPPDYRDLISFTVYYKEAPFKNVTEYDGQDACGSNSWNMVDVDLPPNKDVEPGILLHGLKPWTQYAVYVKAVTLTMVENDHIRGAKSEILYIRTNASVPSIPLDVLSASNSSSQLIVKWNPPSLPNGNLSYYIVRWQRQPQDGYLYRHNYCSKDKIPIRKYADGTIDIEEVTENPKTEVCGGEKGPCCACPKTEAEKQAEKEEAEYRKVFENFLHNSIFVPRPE
Chain of Insulin-like growth factor 1 receptor (P08069 741-1367 limits assumed): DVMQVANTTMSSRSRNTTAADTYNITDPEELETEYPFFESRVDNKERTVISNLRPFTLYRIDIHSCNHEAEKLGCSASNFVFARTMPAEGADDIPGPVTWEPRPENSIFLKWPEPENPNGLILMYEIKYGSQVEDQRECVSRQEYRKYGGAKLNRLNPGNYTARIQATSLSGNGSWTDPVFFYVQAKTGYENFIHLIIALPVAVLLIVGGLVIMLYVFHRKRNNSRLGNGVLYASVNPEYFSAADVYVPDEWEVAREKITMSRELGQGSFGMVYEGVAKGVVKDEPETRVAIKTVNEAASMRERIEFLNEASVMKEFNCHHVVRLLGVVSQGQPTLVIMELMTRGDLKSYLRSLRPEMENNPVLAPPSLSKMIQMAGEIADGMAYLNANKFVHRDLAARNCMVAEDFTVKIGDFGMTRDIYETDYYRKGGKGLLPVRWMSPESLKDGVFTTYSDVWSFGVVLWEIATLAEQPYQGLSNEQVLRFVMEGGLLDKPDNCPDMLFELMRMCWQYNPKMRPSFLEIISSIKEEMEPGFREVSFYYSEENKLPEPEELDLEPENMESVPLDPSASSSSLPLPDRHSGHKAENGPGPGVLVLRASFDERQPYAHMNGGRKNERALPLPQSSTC

With `CCN1CCN(c2ccc(Nc3cc(N(C)C(=O)Nc4c(Cl)c(OC)cc(OC)c4Cl)ncn3)cc2)CC1.O=P(O)(O)O` [INFIGRATINIB PHOSPHATE], the Cmax came out at 420 nM in [1] and 260 nM in series [12]. Further, the Vd in [2] came to 9.6 L/kg. The compound also showed a half-life in series [3] of 13 h. Besides, the pIC50 is under 5.00 in series [4]; under 5.00 in series [5]; under 5.05 in series [6]; under 5.00 in series [7]; under 5.00 in [9]; under 5.05 in [10]. In addition, the pIC50 in series [15], in series [16] and in [18] was under 5.00 throughout. Besides, in [8], the Tmax stood at 8 h. Further, the results for the clearance in [11] and in [17] were 60 mL/min/kg and 55 mL/min/kg, respectively. The Drug uptake in series [13] was found to be 0.65 nmol/g. Also, the Activity entry in series [14] was “Dose-dependent effect”. Further, the AUC/dose in [19] is 0.6 µM·h. Moreover, the result in series [20] was Active.

Usually Cmax stands for the maximum level reached in the sampled fluid or tissue. Usually half-life stands for the time in which the quantity being followed falls by half. By pIC50 is commonly meant the IC50 on a negative log10 scale, so that one unit is a factor of ten. One may read the Tmax as the time at which the peak concentration occurs. The term clearance denotes a measure of how efficiently the substance is removed, as volume per time. Read a high clearance as efficient removal.
